# Published values of several laboratories.
# Each line is one published result; the experiments were not run side by side.
# Sample: plasma
SMILES,species,route,dose,setting,Cmax
CCCOc1ccc([C@H]2CNC(=O)N2c2ccc3[nH]cnc3c2)cc1,human,oral,200 mg,"fasted, healthy volunteers",989 ng/mL
CCn1c(=O)c(-c2cc(NC(=O)Nc3ccccc3)c(F)cc2Br)cc2cnc(NC)cc21,human,oral,250 mg,"single dose, patients",1070 ng/mL
Cn1c(=O)oc2ccc(-c3ccc(C[C@@H](C#N)NC(=O)[C@@H]4CNCCCO4)cc3)cc21,male human,oral,15 mg,"single dose, healthy volunteers",202 nM
COCCOc1cnc2ccn([C@H](C)c3nnc4c(F)cc(-c5cnn(C)c5)cn34)c(=O)c2c1,human,oral,200 mg,"multiple doses, once daily, patients",3760 ng/mL
O=C(O)C[C@H](O)C[C@H](O)/C=C/c1c(C2CC2)nc2ccccc2c1-c1ccc(F)cc1,human,oral,2 mg,"single dose, fed, healthy volunteers, tablet",46.5 ng/mL
COc1cc(C(=O)NC2CCN(C)CC2)c(F)cc1Nc1ncc(C(F)(F)F)c(Oc2cccc3c2C(=O)N(C)C3)n1,human,oral,10 mg,"multiple doses, once daily, steady state, patients",59.2 nM
NS(=O)(=O)NCCNc1nonc1C(=NO)Nc1ccc(F)c(Br)c1,human,oral,500 mg,"multiple doses, twice daily, steady state, patients",4820 nM
C[C@@]1(c2cc(NC(=O)c3ccc(C#N)cn3)ccc2F)C=CSC(N)=N1,human,oral,1 mg,single dose,5.62 ng/mL
CCOc1cc2ncc(C#N)c(Nc3ccc(OCc4ccccn4)c(Cl)c3)c2cc1NC(=O)/C=C/[C@H]1CCCN1C,human,oral,80 mg,single dose,26.5 ng/mL
CCc1nc2c(C)cc(N3CCN(CC(=O)N4CC(O)C4)CC3)cn2c1N(C)c1nc(-c2ccc(F)cc2)c(C#N)s1,human,oral,1000 mg,"fed, healthy volunteers",13200 ng/mL
C/C(=C\c1csc(C)n1)[C@@H]1C[C@@H]2O[C@]2(C)CCC[C@H](C)[C@H](O)[C@@H](C)C(=O)C(C)(C)[C@@H](O)CC(=O)N1,human,intravenous,20 mg/m²,patients,249 ng/mL
CS(=O)(=O)CCNCc1ccc(-c2ccc3ncnc(Nc4ccc(OCc5cccc(F)c5)c(Cl)c4)c3c2)o1,human,oral,500 mg,"multiple doses, twice daily, steady state, patients",2370 ng/mL
CNC(=O)c1cc(Oc2ccc(NC(=O)Nc3cc(C(C)(C)C)nn3-c3ccc4ncccc4c3)c(F)c2)ccn1,human,oral,100 mg,"multiple doses, twice daily",114 ng/mL
COc1ccc([C@@H]2CN(C(=O)[C@@H](O)CO)C[C@@]2(C)[C@@H](C)O)cc1OC1CN(c2ccc(C)cn2)C1,human,oral,5 mg,"single dose, healthy volunteers",213 ng/mL
CO[C@H]1CC[C@H](N2C(=O)CNc3ncc(-c4ccc(C(C)(C)O)nc4)nc32)CC1,human,oral,7.5 mg,"multiple doses, patients",50.8 ng/mL
Oc1cc(O)c2c(c1)O[C@@H](c1ccc(O)c(O)c1)[C@@H](O)C2,human,oral,100 mg,single dose,3.6 ng/mL
Cn1cc(-c2ccc(S(=O)(=O)[C@@H]3C[C@@H](C(=O)NC4(C#N)CC4)N(C(=O)C4(C(F)(F)F)CC4)C3)c(C(F)(F)F)c2)cn1,human,oral,600 mg,"single dose, fasted, healthy volunteers",1300 ng/mL
CC(C)n1cc(C#N)c2cc(-n3cc(C(=O)O)cn3)ccc21,human,oral,400 mg,"single dose, fasted, healthy volunteers",14700 ng/mL
COc1cc2c(cc1OC)CN(CCc1ccc(NC(=O)c3cc(OC)c(OC)cc3NC(=O)c3cnc4ccccc4c3)cc1)CC2,human,intravenous,1.5 mg/kg,patients,2300 nM
Nc1cc(C(F)(F)F)c(-c2cc(N3CCOCC3)nc(N3CCOCC3)n2)cn1,human,oral,100 mg/day,patients,1080 ng/mL
